{"source": "ChEMBL document CHEMBL2331390", "about": "“Telomere shortening and cell senescence induced by perylene derivatives in A549 human lung cancer cells” (Bioorg Med Chem, 2013)", "key": {"[1]": {"system": "A549", "assay": "Cytotoxicity against human A549 cells assessed as colony formation at 0.4 uM incubated for 54 days followed by subculturing in compound-free medium measured after 14 days by crystal violet staining method relative to control", "format": "functional", "outline": "(§1)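 A549 cells from the long-term culture (0.4 or 0.8 μM, medium changed every 3 days, replated every 6 days) were collected on the stated day. 2×10^3 cells seeded per 10-cm dish, fed every 4-5 days. Colonies stained with crystal violet after 14 days and counted; expressed as % of control. Controls under 25 colonies excluded. Three independent experiments.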"}, "[2]": {"system": "A549", "assay": "Binding affinity to human TERT promoter DNA sequence in human A549 cells assessed as telomere restriction fragment length at 0.8 uM after 6 days by TeloTAGGG-based chemiluminescence assay (reference value: 3.6 kb)", "format": "cell-based", "outline": "(§2)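 Genomic DNA from A549 cells kept long-term with 0.4 or 0.8 μM compound (medium changed every 3 days, replated every 6 days). DNA isolated with DNAzol. 2 µg digested with RsaI/HinfI, run on 0.8% agarose, Southern-blotted, hybridized with DIG-labeled telomeric probe, anti-DIG alkaline phosphatase, chemiluminescence. Mean TRF = Σ(ODi)/Σ(ODi/Li).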"}, "[3]": {"system": "A549", "assay": "Induction of senescence in human A549 cells assessed as cell enlargement at 0.4 uM incubated for 54 days followed by subculturing on compound-free medium measured after 48 hrs by fluorescence microscopic analysis", "format": "functional, cell-based", "outline": "(§3)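 A549 cells from the long-term treatment replated and grown 48 h. Fixed in 2% formaldehyde/0.2% glutaraldehyde for 5 min at RT. Stained overnight with 1 mg/ml X-gal in pH 6 citrate/phosphate buffer with 5 mM ferro/ferricyanide, 150 mM NaCl, 2 mM MgCl2. Enlarged blue cells scored by microscopy.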"}, "[4]": {"system": "A549", "assay": "Induction of senescence in human A549 cells assessed as increase in beta-galactosidase activity at 0.4 uM incubated for 54 days followed by subculturing on compound-free medium measured after 48 hrs by fluorescence microscopic analysis", "format": "functional, cell-based", "outline": "as §3"}, "[5]": {"system": "A549", "assay": "Binding affinity to human TERT promoter DNA sequence in human A549 cells assessed as telomere restriction fragment length at 0.4 uM after 54 days by TeloTAGGG-based chemiluminescence assay (reference value: 3.6 kb)", "format": "cell-based", "outline": "as §2"}, "[6]": {"species": "Homo sapiens", "assay": "Binding affinity to human telomeric 5'-AGATAGTTAGGGTTAGGGTTAGGGTTAGGGTT-3' DNA assessed as induction of intramoleculsr G-quadruplex formation after 10 hrs by PAGE analysis", "outline": "(§4)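 FAM-labeled G-rich strand (2 µM) and complementary C-rich strand (2 µM) with compound in 10 mM Tris-HCl pH 7.4, 100 mM KCl. Heated to 95 °C for 5 min, slowly cooled to 55 °C, held 10 h, then cooled to 4 °C. Duplex vs G-quadruplex resolved on 16% native PAGE with 50 mM KCl (4 °C, 350 V, 10 h) and fluorescence-imaged.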"}, "[7]": {"system": "A549", "assay": "Cytotoxicity against human A549 cells assessed as colony formation at 0.4 uM incubated for 24 days followed by subculturing in compound-free medium measured after 14 days by crystal violet staining method relative to control", "format": "functional", "outline": "as §1"}, "[8]": {"system": "A549", "assay": "Binding affinity to human TERT promoter DNA sequence in human A549 cells assessed as telomere restriction fragment length at 0.4 uM after 6 days by TeloTAGGG-based chemiluminescence assay (reference value: 3.6 kb)", "format": "cell-based", "outline": "as §2"}, "[9]": {"system": "A549", "assay": "Binding affinity to human TERT promoter DNA sequence in human A549 cells assessed as telomere restriction fragment length at 0.8 uM after 18 days by TeloTAGGG-based chemiluminescence assay (reference value: 3.6 kb)", "format": "cell-based", "outline": "as §2"}, "[10]": {"system": "A549", "assay": "Antiproliferative activity against human A549 cells assessed as decrease in cell viability at 0.4 uM after 42 days", "format": "functional, cell-based", "outline": "(§5)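 A549 cells (1.5×10^5) seeded in RPMI 1640 + 10% FBS with 0.4 or 0.8 μM perylene or medium only. Medium changed every 3 days. Every 6 days, at confluence, cells were trypsinized, counted by hemocytometer and replated at 1.5×10^5. Population doublings n = (log Pn − log P0)/log 2, cumulated against time. Three independent experiments.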"}, "[11]": {"system": "A549", "assay": "Binding affinity to human TERT promoter DNA sequence in human A549 cells assessed as telomere restriction fragment length at 0.4 uM after 24 days by TeloTAGGG-based chemiluminescence assay (reference value: 3.6 kb)", "format": "cell-based", "outline": "as §2"}, "[12]": {"system": "A549", "assay": "Binding affinity to human TERT promoter DNA sequence in human A549 cells assessed as inhibition of telomerase-mediated MTS primer extension after 24 hrs by fluorescence-based TRAP assay", "format": "cell-based", "outline": "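A549 cells exposed to compound for 24 h, lysed in CHAPS buffer, protein measured by Bradford. 6 µg lysate protein used as telomerase source in fluorescent TRAP with MTS primer (no G-quadruplex motif), with no phenol-chloroform step. FAM-primer PCR, native PAGE, fluorescence quantified. Mean ± SD of three experiments.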"}, "[13]": {"system": "A549", "assay": "Antiproliferative activity against human A549 cells assessed as effect on population doubling at 0.4 uM up to 42 days", "format": "functional, cell-based", "outline": "as §5"}, "[14]": {"system": "A549", "assay": "Antiproliferative activity against human A549 cells assessed as cell division arrest at 0.8 uM measured on day 36", "format": "functional, cell-based", "outline": "as §5"}, "[15]": {"system": "A549", "assay": "Antiproliferative activity against human A549 cells assessed as decrease in population doubling at 0.4 uM after 42 days", "format": "functional, cell-based", "outline": "as §5"}, "[16]": {"species": "Homo sapiens", "assay": "Binding affinity to human TERT2 5'-GGGGGCTGGGCCGGGGACCCGGGAGGGGTCGGGACGGGGCGGGG-3' DNA assessed as induction of intramolecular G-quadruplex formation at 4 uM after 10 hrs by PAGE analysis", "outline": "as §4"}, "[17]": {"system": "A549", "assay": "Cytotoxicity against human A549 cells assessed as colony formation at 0.4 uM incubated for 6 days followed by subculturing in compound-free medium measured after 14 days by crystal violet staining method relative to control", "format": "functional", "outline": "as §1"}, "[18]": {"system": "A549", "assay": "Binding affinity to human TERT promoter DNA sequence in human A549 cells assessed as decrease in TERT mRNA expression after 24 hrs by semi-quantitative PCR analysis", "format": "cell-based", "outline": "(§6)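 A549 cells (3.0×10^5) grown 24 h in RPMI 1640 + 10% FBS at 37 °C, 5% CO2, then exposed to compound for 24 h. Total RNA by Trizol, reverse transcribed, hTERT amplified with specific primers. Semi-quantitative and real-time SYBR Green PCR (45 cycles), standard-curve method, normalized to GAPDH. Three independent experiments.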"}, "[19]": {"system": "A549", "assay": "Binding affinity to human TERT promoter DNA sequence in human A549 cells assessed as decrease in TERT mRNA expression at 6 uM after 24 hrs by semi-quantitative PCR analysis relative to control", "format": "cell-based", "set-up": "scale not given: the % may be the effect or the level left", "outline": "as §6"}, "[20]": {"system": "A549", "assay": "Antiproliferative activity against human A549 cells assessed as decrease in population doubling at 0.8 uM after 18 days", "format": "functional, cell-based", "outline": "as §5"}, "[21]": {"system": "A549", "assay": "Cytotoxicity against human A549 cells assessed as colony formation at 0.8 uM incubated for 24 days followed by subculturing in compound-free medium measured after 14 days by crystal violet staining method relative to control", "format": "functional", "outline": "as §1"}, "[22]": {"species": "Homo sapiens", "assay": "Binding affinity to human TERT1 5'-AAGGGGAGGGGCTGGGAGGGCCCGGA-3' DNA assessed as induction of intramoleculsr G-quadruplex formation after 10 hrs by PAGE analysis", "outline": "as §4"}, "[23]": {"system": "A549", "assay": "Cytotoxicity against human A549 cells assessed as reduction in colony formation incubated for 24 days followed by subculturing in compound-free medium measured after 14 days by crystal violet staining method", "format": "functional, cell-based", "outline": "as §1"}, "[24]": {"species": "Homo sapiens", "assay": "Binding affinity to human TERT2 5'-GGGGGCTGGGCCGGGGACCCGGGAGGGGTCGGGACGGGGCGGGG-3' DNA assessed as induction of intermolecular G-quadruplex formation at 8 to 32 uM after 10 hrs by PAGE analysis", "outline": "as §4"}, "[25]": {"system": "A549", "assay": "Binding affinity to human TERT promoter DNA sequence in human A549 cells assessed as telomere restriction fragment length at 0.8 uM after 30 days by TeloTAGGG-based chemiluminescence assay (reference value: 3.6 kb)", "format": "cell-based", "outline": "as §2"}, "[26]": {"system": "A549", "assay": "Cytotoxicity against human A549 cells assessed as colony formation at 0.8 uM incubated for 6 days followed by subculturing in compound-free medium measured after 14 days by crystal violet staining method relative to control", "format": "functional", "outline": "as §1"}, "[27]": {"assay": "Binding affinity to TSG4 primer DNA (unknown origin) assessed as inhibition of telomerase-mediated extension of primer […] by fluorescence-based TRAP assay", "outline": "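Cell-free TRAP. Compound preincubated with TSG4 primer in telomerase buffer (20 mM Tris-HCl pH 7.4, 1.5 mM MgCl2, 63 mM KCl, 1 mM EGTA, 200 µM dNTPs) at 37 °C for 2 h. Crude telomerase (50 ng) from telomerase-transfected HEK293T added, 30 °C for 30 min. Compound removed by phenol-chloroform, products ethanol-precipitated, PCR with FAM-tagged primer, 8% native PAGE, phosphoimaging. IC50 ± SD from three experiments.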"}}, "note": "Active and inactive are the calls of the source. No cut-off for these calls is given here."}
{"smiles": "CCN(CC)CCN1C(=O)c2ccc3c4cccc5c(N6CCNCC6)ccc(c6ccc(c2c36)C1=O)c54", "values": [{"measurement": "Activity", "setting": "[1]", "value": 60, "unit": "%"}, {"measurement": "Activity", "setting": "[2]", "value": 3.6, "unit": "kilobase"}, {"measurement": "Activity", "setting": "[3]", "value": "Active"}, {"measurement": "Activity", "setting": "[4]", "value": "Active"}, {"measurement": "Activity", "setting": "[5]", "value": 2.9, "unit": "kilobase"}, {"measurement": "Activity", "setting": "[6]", "value": "Dose-dependent effect"}, {"measurement": "Activity", "setting": "[7]", "value": 73, "unit": "%"}, {"measurement": "Activity", "setting": "[8]", "value": 3.6, "unit": "kilobase"}, {"measurement": "Activity", "setting": "[9]", "value": 3.5, "unit": "kilobase"}, {"measurement": "Activity", "setting": "[10]", "value": "inactive"}, {"measurement": "Activity", "setting": "[11]", "value": 3.5, "unit": "kilobase"}, {"measurement": "Activity", "setting": "[12]", "value": "Dose-dependent effect"}, {"measurement": "Activity", "setting": "[13]", "value": "inactive"}, {"measurement": "Activity", "setting": "[14]", "value": "Active"}, {"measurement": "Activity", "setting": "[15]", "value": "Active"}, {"measurement": "Activity", "setting": "[16]", "value": "Active"}, {"measurement": "Activity", "setting": "[17]", "value": 100, "unit": "%"}, {"measurement": "Activity", "setting": "[18]", "value": "Dose-dependent effect"}, {"measurement": "Activity", "setting": "[19]", "value": 37, "unit": "%"}, {"measurement": "Activity", "setting": "[20]", "value": "Active"}, {"measurement": "Activity", "setting": "[21]", "value": 35, "unit": "%"}, {"measurement": "Activity", "setting": "[22]", "value": "Dose-dependent effect"}, {"measurement": "Activity", "setting": "[23]", "value": "Dose-dependent effect"}, {"measurement": "Activity", "setting": "[24]", "value": "Active"}, {"measurement": "Activity", "setting": "[25]", "value": 3.2, "unit": "kilobase"}, {"measurement": "Activity", "setting": "[26]", "value": 100, "unit": "%"}, {"measurement": "IC50", "setting": "[27]", "value": 800, "unit": "nM"}, {"measurement": "inhibition", "setting": "[27]", "value": "Dose-dependent effect"}]}
